Laboratory results published in ChEMBL document CHEMBL3739400, “Penicyclones A-E, Antibacterial Polyketides from the Deep-Sea-Derived Fungus Penicillium sp. F23-2” (J Nat Prod, 2015).
Values after ≈ are worked out from the molar mass of the structure shown.

Assays:
[1] = Cytotoxicity against human HCT116 cells assessed as reduction in cell viability by sulforhodamine B assay; type: functional, cell-based; details: HCT-116
[2] = system: HeLa; assay: Cytotoxicity against human HeLa cells assessed as reduction in cell viability by MTT assay; type: functional, cell-based
Summary of the method: (§1)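 Cytotoxicity was measured by MTT assay on HeLa (human cervical cancer) and BEL-7402 (human hepatocellular carcinoma) cell lines, with doxorubicin as the positive control.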

[3] = system: HEK293; assay: Cytotoxicity against HEK293 cells assessed as reduction in cell viability by sulforhodamine B assay; type: cell-based; details: Homo sapiens
[4] = Cytotoxicity against human Bel7402 cells assessed as reduction in cell viability by MTT assay; type: functional, cell-based; details: Bel-7402; summary of the method: as §1
[5] = system: Staphylococcus aureus; assay: Antibacterial activity against Staphylococcus aureus ATCC 6538 assessed as growth inhibition after 24 hrs by broth microdilution method; type: functional; details: ATCC 6538, 24 h
Summary of the method: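 Broth microdilution assay against Staphylococcus aureus, with penicillin G as the positive control.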

[6] = system: A549; assay: Cytotoxicity against human A549 cells assessed as reduction in cell viability by sulforhodamine B assay; type: functional, cell-based

Compound	IC50 [1] [µM]	IC50 [2] [µM]	IC50 [3] [µM]	IC50 [4] [µM]	MIC [5] [µg/mL]	IC50 [6] [µM]
COC(=O)[C@H](C)CC[C@@]1(O)C(=O)C=C(C)[C@@H](O)[C@H]1O	> 50	> 50	> 50	> 50	0.9 (≈ 3.31 µM)	> 50
CC1=CC(=O)[C@](O)(CC[C@@H](C)C(=O)O)[C@H](O)[C@@H]1O	> 50	> 50	> 50	> 50	1 (≈ 3.87 µM)	> 50
CC1=CC(=O)[C@]2(C/C=C(\C)CCC(=O)O)O[C@@H]2[C@@H]1O	> 50	> 50	> 50	> 50	0.5 (≈ 1.88 µM)	> 50
CC1=CC(=O)[C@]2(CC/C(C)=C/CC(=O)O)O[C@@H]2[C@@H]1O	> 50	> 50	> 50	> 50	0.8 (≈ 3 µM)	> 50
CC1=CC(=O)[C@]2(CC[C@@H](C)C(=O)O2)[C@H](O)[C@@H]1O	> 50	> 50	> 50	> 50	0.3 (≈ 1.25 µM)	> 50
